Experimental data: ChEMBL document CHEMBL5696442, “Discovery of type II inhibitors of TGFβ-activated kinase 1 (TAK1) and mitogen-activated protein kinase kinase kinase kinase 2 (MAP4K2)” (J Med Chem, 2015)
Activity calls are given as the source filed them. The rule behind the calls is not given here.

Key:
[1] = biological target: Serine/threonine-protein kinase B-raf (Homo sapiens, UniProt P15056); experiment: Inhibition of BRAF Lys2 labeling site in human A-375 cells at 0.05 uM by KiNativ Profiling analysis relative to control; assay type: cell-based
[2] = biological target: T1, Inhibitor of nuclear factor kappa-B kinase subunit epsilon (Homo sapiens) (UniProt Q14164); experiment: Inhibition of IKK-epsilon (unknown origin) at 1 uM by Ambit Kinomescan binding assay relative to control; values are per cent of control
T1 sequence (whole entry): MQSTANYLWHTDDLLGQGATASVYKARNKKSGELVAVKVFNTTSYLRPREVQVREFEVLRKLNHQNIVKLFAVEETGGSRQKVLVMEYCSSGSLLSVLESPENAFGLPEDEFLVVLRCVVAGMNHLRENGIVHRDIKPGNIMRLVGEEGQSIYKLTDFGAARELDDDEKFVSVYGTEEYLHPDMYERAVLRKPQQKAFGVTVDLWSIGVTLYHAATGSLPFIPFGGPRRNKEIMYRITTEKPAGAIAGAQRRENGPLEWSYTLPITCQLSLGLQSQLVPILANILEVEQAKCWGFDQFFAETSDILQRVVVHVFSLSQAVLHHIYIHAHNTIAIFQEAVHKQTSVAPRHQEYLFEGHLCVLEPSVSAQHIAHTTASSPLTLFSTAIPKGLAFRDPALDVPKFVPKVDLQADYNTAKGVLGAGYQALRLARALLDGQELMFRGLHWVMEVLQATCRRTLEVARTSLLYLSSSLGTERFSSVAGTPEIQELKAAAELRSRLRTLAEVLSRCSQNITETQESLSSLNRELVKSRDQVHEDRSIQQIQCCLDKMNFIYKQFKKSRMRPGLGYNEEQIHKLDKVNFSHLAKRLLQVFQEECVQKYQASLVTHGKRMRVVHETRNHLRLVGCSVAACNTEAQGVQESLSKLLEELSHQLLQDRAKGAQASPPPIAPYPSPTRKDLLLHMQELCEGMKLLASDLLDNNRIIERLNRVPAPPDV

[3] = biological target: Ribosomal protein S6 kinase alpha-4 (Homo sapiens) (UniProt O75676); experiment: Inhibition of N-terminal RPS6KA4 kinase domain 1 (unknown origin) at 1 uM by Ambit Kinomescan binding assay relative to control
[4] = biological target: Focal adhesion kinase 1 (Homo sapiens) (UniProt Q05397); experiment: Inhibition of FAK (unknown origin) at 1 uM by Ambit Kinomescan binding assay relative to control
How it was run: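 In vitro ATP-site competition binding assay against a panel of over 420 kinases (KinomeScan), with compound tested at 10 or 1 μM.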

[5] = biological target: Glycogen synthase kinase-3 beta (Homo sapiens) (UniProt P49841); experiment: Inhibition of GSK3B Lys2 labeling site in human A-375 cells at 5 uM by KiNativ Profiling analysis relative to control; assay type: cell-based
[6] = biological target: Cytoplasmic tyrosine-protein kinase BMX (Homo sapiens) (UniProt P51813); experiment: Inhibition of BMX (unknown origin) at 1 uM by Ambit Kinomescan binding assay relative to control; values are per cent of control
[7] = biological target: Tyrosine-protein kinase Lyn (Homo sapiens, UniProt P07948); experiment: Inhibition of LYN (unknown origin) at 10 uM by Ambit Kinomescan binding assay relative to control; values are per cent of control
[8] = biological target: T2, Mitogen-activated protein kinase kinase kinase kinase 2 (Homo sapiens) (UniProt Q12851); experiment: Inhibition of MAP4K2 (GCK) Lys1 labeling site in human A-375 cells at 0.5 uM by KiNativ Profiling analysis relative to control; assay type: cell-based
T2 sequence (whole entry): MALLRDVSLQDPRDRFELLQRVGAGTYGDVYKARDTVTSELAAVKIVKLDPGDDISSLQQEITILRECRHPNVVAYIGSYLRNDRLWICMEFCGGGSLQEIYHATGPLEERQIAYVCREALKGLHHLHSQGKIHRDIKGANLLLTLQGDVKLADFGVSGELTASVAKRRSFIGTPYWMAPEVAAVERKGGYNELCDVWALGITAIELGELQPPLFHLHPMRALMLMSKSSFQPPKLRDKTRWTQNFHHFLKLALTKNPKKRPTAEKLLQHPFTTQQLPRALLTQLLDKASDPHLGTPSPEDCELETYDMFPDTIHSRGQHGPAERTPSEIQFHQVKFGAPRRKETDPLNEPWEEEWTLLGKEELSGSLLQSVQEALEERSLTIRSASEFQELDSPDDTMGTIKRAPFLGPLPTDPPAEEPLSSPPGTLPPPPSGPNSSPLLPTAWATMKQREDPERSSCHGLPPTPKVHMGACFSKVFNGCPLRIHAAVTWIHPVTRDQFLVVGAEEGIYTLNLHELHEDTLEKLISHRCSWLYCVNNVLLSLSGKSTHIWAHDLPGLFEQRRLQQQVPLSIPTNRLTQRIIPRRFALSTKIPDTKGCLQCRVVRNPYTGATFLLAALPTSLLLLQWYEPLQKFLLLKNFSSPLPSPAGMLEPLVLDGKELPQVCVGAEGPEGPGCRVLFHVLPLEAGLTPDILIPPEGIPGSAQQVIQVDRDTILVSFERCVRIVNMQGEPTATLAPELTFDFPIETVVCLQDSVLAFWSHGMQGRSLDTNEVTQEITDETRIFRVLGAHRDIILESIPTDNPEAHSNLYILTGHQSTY

[9] = biological target: Proto-oncogene tyrosine-protein kinase Src (Homo sapiens, UniProt P12931); experiment: Inhibition of SRC (unknown origin) at 10 uM by Ambit Kinomescan binding assay relative to control; values are per cent of control
[10] = biological target: Microtubule-associated serine/threonine-protein kinase 1 (Homo sapiens) (UniProt Q9Y2H9); experiment: Inhibition of MAST1 Lys2 labeling site in human A-375 cells at 0.5 uM by KiNativ Profiling analysis relative to control
[11] = biological target: Mitogen-activated protein kinase 6 (Homo sapiens) (UniProt Q16659); experiment: Inhibition of ERK3 (unknown origin) at 10 uM by Ambit Kinomescan binding assay
[12] = biological target: Mitogen-activated protein kinase kinase kinase kinase 4 (Homo sapiens, UniProt O95819); experiment: Inhibition of ZC1/HGK K2 labeling site in human Huh-7 cells at 1 uM by KiNativ Profiling analysis relative to control; assay type: cell-based
[13] = biological target: TRAF2 and NCK-interacting protein kinase (Homo sapiens) (UniProt Q9UKE5); experiment: Inhibition of TNIK K1 labeling site in human Huh-7 cells at 1 uM by KiNativ Profiling analysis relative to control; assay type: cell-based
[14] = biological target: STE20-related kinase adapter protein alpha (Homo sapiens) (UniProt Q7RTN6); experiment: Inhibition of STLK5 ACT labeling site in human Huh-7 cell lysate at 1 uM by KiNativ Profiling analysis relative to control; assay type: subcellular
[15] = biological target: Cyclin-dependent kinase 13 (Homo sapiens) (UniProt Q14004); experiment: Inhibition of CHED Lys2 labeling site harbouring DIKCSNILLNNR in human Huh-7 cell lysate at 1 uM by KiNativ Profiling analysis relative to control; assay type: subcellular

Chain of Focal adhesion kinase 1 (Homo sapiens) (Q05397 2-1052 limits assumed): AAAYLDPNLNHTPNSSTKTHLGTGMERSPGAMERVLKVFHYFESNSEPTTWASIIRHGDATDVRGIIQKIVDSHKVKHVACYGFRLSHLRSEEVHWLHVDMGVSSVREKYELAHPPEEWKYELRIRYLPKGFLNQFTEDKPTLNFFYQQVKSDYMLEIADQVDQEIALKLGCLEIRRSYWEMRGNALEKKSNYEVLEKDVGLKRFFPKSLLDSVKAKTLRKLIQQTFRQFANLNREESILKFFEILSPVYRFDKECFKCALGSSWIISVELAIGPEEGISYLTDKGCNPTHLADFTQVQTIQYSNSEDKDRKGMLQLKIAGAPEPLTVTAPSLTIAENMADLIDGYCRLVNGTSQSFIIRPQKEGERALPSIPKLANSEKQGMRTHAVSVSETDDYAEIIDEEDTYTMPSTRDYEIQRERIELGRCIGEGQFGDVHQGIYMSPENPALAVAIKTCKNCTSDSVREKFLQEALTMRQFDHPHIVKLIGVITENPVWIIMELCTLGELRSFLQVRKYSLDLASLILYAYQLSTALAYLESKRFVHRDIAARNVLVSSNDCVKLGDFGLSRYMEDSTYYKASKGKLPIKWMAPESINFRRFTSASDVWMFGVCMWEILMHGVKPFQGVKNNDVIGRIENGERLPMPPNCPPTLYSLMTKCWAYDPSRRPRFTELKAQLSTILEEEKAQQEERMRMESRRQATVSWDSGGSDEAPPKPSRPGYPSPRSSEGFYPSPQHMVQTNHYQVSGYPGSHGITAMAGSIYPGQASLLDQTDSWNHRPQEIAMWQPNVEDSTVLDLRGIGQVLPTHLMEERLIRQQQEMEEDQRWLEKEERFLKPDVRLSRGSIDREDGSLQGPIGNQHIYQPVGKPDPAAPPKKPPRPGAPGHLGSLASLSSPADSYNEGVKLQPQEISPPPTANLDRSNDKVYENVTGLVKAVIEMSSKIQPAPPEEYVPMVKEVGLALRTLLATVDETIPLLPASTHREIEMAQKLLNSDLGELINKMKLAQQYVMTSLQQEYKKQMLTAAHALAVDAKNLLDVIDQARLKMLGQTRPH
Chain of Microtubule-associated serine/threonine-protein kinase 1 (Homo sapiens) (Q9Y2H9 whole entry, looked up): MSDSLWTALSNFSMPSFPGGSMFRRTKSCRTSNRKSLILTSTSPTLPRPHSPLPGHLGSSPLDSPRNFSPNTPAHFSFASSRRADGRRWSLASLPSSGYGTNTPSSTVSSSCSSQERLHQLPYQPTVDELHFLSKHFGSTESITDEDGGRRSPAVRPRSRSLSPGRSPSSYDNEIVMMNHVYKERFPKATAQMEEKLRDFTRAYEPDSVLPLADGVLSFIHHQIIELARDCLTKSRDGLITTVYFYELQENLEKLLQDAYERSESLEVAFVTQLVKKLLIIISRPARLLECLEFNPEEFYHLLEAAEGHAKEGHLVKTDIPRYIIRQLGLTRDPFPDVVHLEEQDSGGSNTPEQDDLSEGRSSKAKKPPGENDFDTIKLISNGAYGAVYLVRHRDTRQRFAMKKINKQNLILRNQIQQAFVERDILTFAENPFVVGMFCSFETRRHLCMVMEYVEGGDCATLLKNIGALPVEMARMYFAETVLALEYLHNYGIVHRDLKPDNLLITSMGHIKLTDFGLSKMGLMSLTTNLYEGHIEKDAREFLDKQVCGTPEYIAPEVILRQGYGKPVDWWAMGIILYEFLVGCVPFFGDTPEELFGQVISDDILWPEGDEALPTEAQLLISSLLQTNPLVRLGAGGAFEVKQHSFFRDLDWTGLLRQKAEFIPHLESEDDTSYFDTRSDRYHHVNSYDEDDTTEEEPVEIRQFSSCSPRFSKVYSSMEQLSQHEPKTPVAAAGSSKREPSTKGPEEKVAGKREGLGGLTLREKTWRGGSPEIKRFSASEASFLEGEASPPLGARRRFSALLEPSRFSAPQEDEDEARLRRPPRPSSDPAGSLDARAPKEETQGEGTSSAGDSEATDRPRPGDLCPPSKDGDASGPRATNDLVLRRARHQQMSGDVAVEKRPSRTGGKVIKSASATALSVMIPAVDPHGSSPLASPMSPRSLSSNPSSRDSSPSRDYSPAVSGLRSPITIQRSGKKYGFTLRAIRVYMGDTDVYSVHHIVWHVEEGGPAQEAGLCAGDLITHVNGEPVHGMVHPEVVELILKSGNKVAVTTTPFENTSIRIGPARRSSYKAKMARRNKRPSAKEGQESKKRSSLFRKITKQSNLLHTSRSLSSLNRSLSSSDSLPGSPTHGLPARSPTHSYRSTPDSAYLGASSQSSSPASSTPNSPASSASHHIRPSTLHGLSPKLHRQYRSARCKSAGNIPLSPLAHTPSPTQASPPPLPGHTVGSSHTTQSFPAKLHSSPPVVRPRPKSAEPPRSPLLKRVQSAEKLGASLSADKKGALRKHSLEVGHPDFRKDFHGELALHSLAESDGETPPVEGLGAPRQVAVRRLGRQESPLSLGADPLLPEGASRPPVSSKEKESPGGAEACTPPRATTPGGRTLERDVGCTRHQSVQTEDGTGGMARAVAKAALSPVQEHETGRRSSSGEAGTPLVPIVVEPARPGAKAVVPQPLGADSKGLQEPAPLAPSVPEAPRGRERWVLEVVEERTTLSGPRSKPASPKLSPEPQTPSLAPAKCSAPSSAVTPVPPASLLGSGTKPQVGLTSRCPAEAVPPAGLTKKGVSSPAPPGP
Chain of STE20-related kinase adapter protein alpha (Homo sapiens) (Q7RTN6 whole entry): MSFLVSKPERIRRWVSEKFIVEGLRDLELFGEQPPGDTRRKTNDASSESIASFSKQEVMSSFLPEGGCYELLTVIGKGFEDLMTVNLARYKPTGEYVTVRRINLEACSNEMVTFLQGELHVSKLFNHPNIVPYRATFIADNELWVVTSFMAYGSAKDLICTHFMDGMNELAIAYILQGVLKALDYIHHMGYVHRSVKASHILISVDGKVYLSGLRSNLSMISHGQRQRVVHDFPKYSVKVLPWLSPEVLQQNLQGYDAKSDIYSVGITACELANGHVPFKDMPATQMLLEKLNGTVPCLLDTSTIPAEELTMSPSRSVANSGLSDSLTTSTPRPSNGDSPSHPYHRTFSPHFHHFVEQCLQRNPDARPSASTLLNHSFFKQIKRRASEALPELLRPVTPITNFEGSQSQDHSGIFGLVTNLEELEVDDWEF
Chain of Mitogen-activated protein kinase kinase kinase kinase 4 (O95819 2-1239 limits assumed): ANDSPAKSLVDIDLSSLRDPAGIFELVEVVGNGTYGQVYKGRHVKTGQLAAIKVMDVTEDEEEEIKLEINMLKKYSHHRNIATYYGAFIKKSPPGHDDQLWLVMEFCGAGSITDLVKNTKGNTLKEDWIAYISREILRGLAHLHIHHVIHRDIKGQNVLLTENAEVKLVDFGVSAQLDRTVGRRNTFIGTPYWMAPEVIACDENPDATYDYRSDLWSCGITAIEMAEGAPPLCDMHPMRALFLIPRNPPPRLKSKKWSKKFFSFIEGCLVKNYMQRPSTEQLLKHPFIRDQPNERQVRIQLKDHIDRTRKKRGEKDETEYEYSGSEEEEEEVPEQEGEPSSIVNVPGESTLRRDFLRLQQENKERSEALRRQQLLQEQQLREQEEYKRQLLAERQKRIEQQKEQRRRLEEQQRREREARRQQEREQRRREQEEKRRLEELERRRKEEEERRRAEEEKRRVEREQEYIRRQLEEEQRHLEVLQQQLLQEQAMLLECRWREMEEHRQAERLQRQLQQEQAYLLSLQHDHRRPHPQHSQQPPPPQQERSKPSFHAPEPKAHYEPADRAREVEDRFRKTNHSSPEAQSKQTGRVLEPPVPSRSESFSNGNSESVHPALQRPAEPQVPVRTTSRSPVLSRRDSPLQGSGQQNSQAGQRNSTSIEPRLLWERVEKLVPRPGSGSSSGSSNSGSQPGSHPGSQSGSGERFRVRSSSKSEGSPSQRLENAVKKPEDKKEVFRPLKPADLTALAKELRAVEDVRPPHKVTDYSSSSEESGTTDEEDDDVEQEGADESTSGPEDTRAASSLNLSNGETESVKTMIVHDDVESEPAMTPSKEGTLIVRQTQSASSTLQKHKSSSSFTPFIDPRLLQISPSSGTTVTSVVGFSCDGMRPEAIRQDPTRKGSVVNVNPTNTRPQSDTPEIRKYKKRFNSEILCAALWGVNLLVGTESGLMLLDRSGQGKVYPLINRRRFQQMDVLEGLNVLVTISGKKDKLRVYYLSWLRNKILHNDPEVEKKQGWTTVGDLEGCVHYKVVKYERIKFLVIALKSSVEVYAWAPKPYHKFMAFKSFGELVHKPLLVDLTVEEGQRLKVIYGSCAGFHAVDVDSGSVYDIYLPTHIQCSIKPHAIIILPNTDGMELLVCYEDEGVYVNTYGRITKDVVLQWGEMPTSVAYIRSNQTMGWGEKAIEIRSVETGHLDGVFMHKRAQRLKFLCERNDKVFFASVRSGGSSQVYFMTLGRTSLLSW
Chain of Serine/threonine-protein kinase B-raf (P15056 whole entry): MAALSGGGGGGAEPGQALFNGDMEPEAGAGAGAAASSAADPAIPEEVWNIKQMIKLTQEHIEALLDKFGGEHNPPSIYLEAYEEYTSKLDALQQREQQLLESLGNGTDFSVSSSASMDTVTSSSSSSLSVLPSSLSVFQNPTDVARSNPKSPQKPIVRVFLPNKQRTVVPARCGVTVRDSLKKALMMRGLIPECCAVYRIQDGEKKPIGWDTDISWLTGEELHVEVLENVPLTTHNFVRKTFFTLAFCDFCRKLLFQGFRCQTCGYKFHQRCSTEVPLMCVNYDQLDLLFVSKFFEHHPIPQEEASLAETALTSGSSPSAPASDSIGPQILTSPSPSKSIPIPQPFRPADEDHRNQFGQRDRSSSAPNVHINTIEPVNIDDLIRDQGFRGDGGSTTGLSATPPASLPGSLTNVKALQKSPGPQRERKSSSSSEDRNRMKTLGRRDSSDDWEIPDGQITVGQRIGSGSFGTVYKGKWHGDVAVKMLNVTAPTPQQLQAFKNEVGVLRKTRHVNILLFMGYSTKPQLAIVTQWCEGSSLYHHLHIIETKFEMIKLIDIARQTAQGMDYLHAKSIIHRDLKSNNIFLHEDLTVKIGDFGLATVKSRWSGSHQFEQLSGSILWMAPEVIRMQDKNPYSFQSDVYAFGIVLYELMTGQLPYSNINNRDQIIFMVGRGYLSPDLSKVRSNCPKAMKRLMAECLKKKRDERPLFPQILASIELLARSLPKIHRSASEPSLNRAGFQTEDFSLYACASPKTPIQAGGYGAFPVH

For `CCN1CCN(Cc2ccc(NC(=O)c3ccc(C)c(/C=C/c4cnc5[nH]ccc5c4OC)c3)cc2C(F)(F)F)CC1`, the inhibition [1] was 29.6%, the residual activity [2] was 100% and the inhibition [3] was 72%. For the same molecule, the inhibition [4] was 84%, the inhibition [5] was 34.6% and the residual activity [6] was 1.6%.

With `CCN1CCN(Cc2ccc(NC(=O)c3ccc(C)c(Oc4ccnc5[nH]ccc45)c3)cc2C(F)(F)F)CC1` the percent of control [7] was 0.75%, the inhibition [8] was greater than 99.5% and the residual activity [9] was 0.2%. The inhibition [10] was 16.1%, the inhibition [11] was “inactive” and the inhibition [12] was 23%. For the same molecule, the inhibition [13] was 35.6%.

In the case of `CNc1cc(Oc2cc(C(=O)Nc3cc(N4CCN(C)CC4)cc(C(F)(F)F)c3)ccc2C)ncn1`, the inhibition [14] is reported as 5.3% and the inhibition [15] is reported as 14%.
